Where a name gives a salt, the structure may show the parent alone. Activity calls are given as the source filed them. The calls are words filed in the database; no cut-off is given here.
Tests used:
HT-29 = assay: Growth inhibition of human HT-29 cells after 72 hrs by SRB assay; type: functional; conditions: HT-29, 72 h
Outline: (§1)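 Cell lines kept in RPMI with 10% FCS, 2 mM L-glutamine, penicillin/streptomycin at 37 °C, 5% CO2. Exposure 72 h to 10 concentrations from 10 to 0.0026 μg/mL. Cells fixed in 1% glutaraldehyde, stained with 0.4% SRB for 30 min, dye extracted in 10 mM Trizma base, absorbance read at 490 nm. GI50 from triplicate dose-response cultures by NCI algorithm; mean ± SD of three independent experiments.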

A549 [1] = assay: Growth inhibition of human A549 cells after 72 hrs by SRB assay; type: functional; conditions: A549, 72 h; outline: as §1
SK-BR-3 = assay: Growth inhibition of human SKBR3 cells after 72 hrs by SRB assay; type: functional; conditions: SK-BR-3, 72 h; outline: as §1
Bos taurus [2] = species on record: Bos taurus; assay: Inhibition of bovine brain tubulin polymerization at 1 uM after 30 mins by spectrophotometric analysis
A549 [3] = assay: Cell cycle arrest in human A549 cells assessed as accumulation at G2/M phase at 0.001 to 100 uM after 20 hrs by propidium iodide staining-based flow cytometry; type: functional
Outline: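 A-549 cells (180 000 per mL) incubated 20 h with ligands from 1 nM to 100 μM, with untreated and DMSO vehicle controls. Cells fixed in 70% ethanol, RNase-treated and stained with propidium iodide. DNA content read by flow cytometry to give percent of cells in each cycle phase. Lowest concentration giving G2/M arrest recorded.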

A549 [4] = assay: Antimitotic activity in human A549 cells assessed as induction of microtubule depolymerization at 0.05 to 100 uM after 20 hrs by Hoechst 33342 staining-based fluorescence microscopy; type: functional, cell-based
Outline: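 A-549 lung carcinoma cells plated at 150 000 cells/ml on coverslips, cultured overnight, then exposed to ligands or DMSO vehicle (residual DMSO <0.5%). Cells permeabilised with Triton X100, fixed in 3.7% formaldehyde, stained with DM1A anti-α-tubulin and FITC secondary, chromatin stained with 1 μg/mL Hoechst 33342. Examined by epifluorescence microscopy. Methods state 24 h exposure; legend states 20 h.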

Bos taurus [5] = species on record: Bos taurus; assay: Displacement of MTC from bovine brain tubulin colchicine binding site at 20 uM by fluorometric assay
Outline: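 Calf brain tubulin 10 μM with 10 μM MTC in 10 mM sodium phosphate, 0.1 mM GTP, pH 7.0, with 20 μM ligand. Excitation at 350 nm. Fluorescence emission spectra recorded and the decrease relative to tubulin-bound MTC taken as displacement from the colchicine site.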

Row | SMILES | GI50 (HT-29) | GI50 (A549 [1]) | GI50 (SK-BR-3) | inhibition (Bos taurus [2]) | Activity (A549 [3]) | Activity (A549 [4]) | Activity (Bos taurus [5])
1 | COc1cc([C@@H]2c3cc4c(cc3[C@](O)(C(C)(C)O)[C@H]3COC(=O)[C@H]23)OCO4)cc(OC)c1OC | 0.598 µM | 0.577 µM | 0.457 µM |  |  |  | 
2 | COc1cc([C@@H]2c3cc4c(cc3[C@](O)(C3(O)CCCCC3)[C@H]3COC(=O)[C@@H]23)OCO4)cc(OC)c1OC | 2.9 µM | 3.62 µM | 1.25 µM |  |  |  | 
3 | COc1cc([C@@H]2c3cc4c(cc3[C@](O)([C@H](O)C3CC=CCC3)[C@H]3COC(=O)[C@H]23)OCO4)cc(OC)c1OC (stereo not given in full) | 2.51 µM | 2.03 µM | 2.43 µM |  |  |  | 
4 | COc1cc([C@@H]2c3cc4c(cc3[C@](O)(C3(O)CCOCC3)[C@H]3COC(=O)[C@@H]23)OCO4)cc(OC)c1OC | 0.0268 µM | 0.029 µM | 0.0259 µM | 21.1% | >70% | Active | 
5 | COc1cc([C@@H]2c3cc4c(cc3[C@@](O)(C3(O)C5CCCC3CCC5)[C@H]3COC(=O)[C@H]23)OCO4)cc(OC)c1OC (stereo not given in full) | 6.42 µM | 5.68 µM | 6.72 µM | 12% | >70% | Active | 15%
6 | COc1cc([C@@H]2c3cc4c(cc3[C@@H](O)[C@H]3COC(=O)[C@H]23)OCO4)cc(OC)c1OC [EPIPODOPHYLLOTOXIN] | 0.06 µM | 0.06 µM |  |  |  |  | 
7 | COc1cc([C@@H]2c3cc4c(cc3[C@](O)(C3(O)CCC3)[C@H]3COC(=O)[C@H]23)OCO4)cc(OC)c1OC | 0.198 µM | 0.191 µM | 0.219 µM |  | >70% | Active | 
8 | C=C1c2cc3c(cc2[C@@H](c2cc(OC)c(OC)c(OC)c2)[C@@H]2C(=O)OC[C@H]12)OCO3 | 0.0781 µM | 0.0281 µM | 0.0668 µM |  |  |  | 
9 | COc1cc([C@@H]2c3cc4c(cc3[C@](O)(C(O)(c3ccccc3)c3ccccc3)[C@H]3COC(=O)[C@H]23)OCO4)cc(OC)c1OC | 0.281 µM | 0.376 µM | 0.313 µM |  |  |  | 
10 | COc1cc([C@@H]2c3cc4c(cc3[C@H](O)[C@H]3COC(=O)[C@H]23)OCO4)cc(OC)c1OC [PODOFILOX] | 0.012 µM | 0.012 µM |  | 7% | >70% | Active | 25%
11 | CCC[C@@H](O)[C@@]1(O)c2cc3c(cc2[C@@H](c2cc(OC)c(OC)c(OC)c2)[C@H]2C(=O)OC[C@@H]21)OCO3 | 0.404 µM | 0.279 µM | 0.288 µM |  |  |  | 
12 | COc1cc([C@@H]2c3cc4c(cc3[C@](O)([C@@](C)(O)C(C)C)[C@H]3COC(=O)[C@H]23)OCO4)cc(OC)c1OC | 1.73 µM | 1.15 µM | 1.03 µM |  |  |  | 
13 | COc1cc([C@@H]2c3cc4c(cc3C(=C(C)C)[C@H]3COC(=O)[C@@H]23)OCO4)cc(OC)c1OC | 8.28 µM | 6.44 µM | 3.78 µM |  |  |  | 
14 | COc1cc([C@@H]2c3cc4c(cc3[C@](O)(C3(O)CCCC3)[C@H]3COC(=O)[C@H]23)OCO4)cc(OC)c1OC | 0.451 µM | 0.444 µM | 0.439 µM |  | >70% | Active | 
15 | COc1cc([C@@H]2c3cc4c(cc3[C@@](O)(C(C)(C)O)[C@H]3COC(=O)[C@H]23)OCO4)cc(OC)c1OC | 0.659 µM | 1.48 µM | 0.511 µM |  |  |  | 
16 | COc1cc([C@@H]2c3cc4c(cc3[C@](O)([C@](C)(O)C(C)C)[C@H]3COC(=O)[C@H]23)OCO4)cc(OC)c1OC | 0.204 µM | 0.254 µM | 0.181 µM |  |  |  | 

Row | SMILES | GI50 (HT-29) | GI50 (A549 [1]) | GI50 (SK-BR-3) | inhibition (Bos taurus [2]) | Activity (A549 [3]) | Activity (A549 [4]) | Activity (Bos taurus [5])
17 | COc1cc([C@@H]2c3cc4c(cc3[C@@]3(OC(C)(C)O[C@H]3C)[C@H]3COC(=O)[C@H]23)OCO4)cc(OC)c1OC | 6.56 µM | 6.02 µM | 6.14 µM |  |  |  | 
18 | COc1cc([C@@H]2c3cc4c(cc3/C(=C(\c3ccccc3)C(C)C)[C@H]3COC(=O)[C@@H]23)OCO4)cc(OC)c1OC | 11.4 µM | 6.21 µM | 14.3 µM |  |  |  | 
19 | COc1cc([C@@H]2c3cc4c(cc3[C@H](C(C)C)[C@H]3COC(=O)[C@@H]23)OCO4)cc(OC)c1OC | 0.0831 µM | 0.0795 µM | 0.0841 µM | 84.5% | >70% | Active | 35%
20 | COc1cc([C@@H]2c3cc4c(cc3[C@](O)(C3(O)CCCCC3)[C@H]3COC(=O)[C@H]23)OCO4)cc(OC)c1OC | 0.0975 µM | 0.0908 µM | 0.0649 µM |  | >70% | Active | 
21 | COc1cc([C@@H]2c3cc4c(cc3[C@](O)(C3(O)C5CCCC3CCC5)[C@H]3COC(=O)[C@H]23)OCO4)cc(OC)c1OC (stereo not given in full) | 0.00514 µM | 0.00639 µM | 0.00739 µM | 45.1% | >70% | Active | 
22 | COc1cc([C@@H]2c3cc4c(cc3[C@](O)([C@](O)(c3ccccc3)C(C)C)[C@H]3COC(=O)[C@H]23)OCO4)cc(OC)c1OC | 0.159 µM | 0.139 µM | 0.148 µM |  | >70% | Active | 
23 | COc1cc([C@@H]2c3cc4c(cc3[C@](O)(C3(O)CCSCC3)[C@H]3COC(=O)[C@@H]23)OCO4)cc(OC)c1OC | 2.62 µM | 3.32 µM | 1.78 µM |  |  |  | 
24 | COc1cc([C@@H]2c3cc4c(cc3[C@@](O)(C3(O)CCCC3)[C@H]3COC(=O)[C@H]23)OCO4)cc(OC)c1OC | 2.72 µM | 1.69 µM | 2.42 µM |  |  |  | 
25 | COc1cccc2c1C(=O)c1c(O)c3c(c(O)c1C2=O)C[C@@](O)(C(=O)CO)C[C@@H]3O[C@H]1C[C@H](N)[C@H](O)[C@H](C)O1 [DOXORUBICIN HYDROCHLORIDE] | 0.153 µM | 0.0603 µM | 0.0655 µM |  |  |  | 
26 | COc1cc([C@@H]2c3cc4c(cc3[C@@](O)(C3(O)CCOCC3)[C@H]3COC(=O)[C@@H]23)OCO4)cc(OC)c1OC | 15.4 µM | 8.92 µM | 8.01 µM | 2.8% | >70% | Active | 
27 | COc1cc([C@@H]2c3cc4c(cc3/C(=C(/C)C(C)C)[C@H]3COC(=O)[C@@H]23)OCO4)cc(OC)c1OC | 10.2 µM | 7.7 µM | 4.53 µM |  |  |  | 
28 | COc1cc([C@@H]2c3cc4c(cc3[C@@](O)(C(O)(c3ccccc3)c3ccccc3)[C@H]3COC(=O)[C@H]23)OCO4)cc(OC)c1OC | 0.528 µM | 0.874 µM | 0.524 µM |  |  |  | 
29 | COc1cc([C@@H]2c3cc4c(cc3[C@@]3(OC(C)(C)O[C@@H]3C)[C@H]3COC(=O)[C@H]23)OCO4)cc(OC)c1OC | 5.23 µM | 6.22 µM | 5.87 µM |  |  |  | 
30 | COc1ccc([C@@](C)(O)[C@@]2(O)c3cc4c(cc3[C@@H](c3cc(OC)c(OC)c(OC)c3)[C@H]3C(=O)OC[C@@H]32)OCO4)cc1OC | 4.75 µM | 2.62 µM | 4.99 µM |  |  |  | 
31 | COc1cc([C@@H]2c3cc4c(cc3[C@@](O)(C3(O)CCCCC3)[C@H]3COC(=O)[C@H]23)OCO4)cc(OC)c1OC | 0.859 µM | 0.547 µM | 0.61 µM |  |  |  | 

Source: ChEMBL document CHEMBL2163197, “Synthesis and antimitotic and tubulin interaction profiles of novel pinacol derivatives of podophyllotoxins” (2012)
